# Legend:
# [1] = target: T1, 5-hydroxytryptamine receptor 1F (Homo sapiens, UniProt P30939); assay: In vitro binding affinity was determined by radioligand binding assay using cell line expressing human 5-hydroxytryptamine 1F receptor
# T1 sequence (P30939 whole entry): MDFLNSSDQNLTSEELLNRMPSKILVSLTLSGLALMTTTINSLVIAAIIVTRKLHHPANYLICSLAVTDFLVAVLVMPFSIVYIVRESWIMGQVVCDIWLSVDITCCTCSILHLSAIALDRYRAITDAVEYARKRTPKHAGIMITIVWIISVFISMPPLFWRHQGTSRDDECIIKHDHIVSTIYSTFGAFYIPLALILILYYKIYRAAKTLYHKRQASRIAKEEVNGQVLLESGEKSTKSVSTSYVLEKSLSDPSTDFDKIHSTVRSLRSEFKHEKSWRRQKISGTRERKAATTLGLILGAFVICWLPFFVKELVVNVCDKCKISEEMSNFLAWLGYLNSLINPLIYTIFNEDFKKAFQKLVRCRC
# In short: (§1)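 Ki (nM) from radioligand binding on cell lines each expressing one human serotonin receptor subtype. Values are means of at least three determinations with SEM. ND: Ki not determined, when a 10⁻⁷ M test ligand gave <50% displacement of radioligand.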
# [2] = target: T2, 5-hydroxytryptamine receptor 1A (Homo sapiens, UniProt P08908); assay: In vitro binding affinity by radioligand binding assay using cell line expressing human 5-hydroxytryptamine 1A receptor; in short: as §1
# T2 sequence (P08908 whole entry): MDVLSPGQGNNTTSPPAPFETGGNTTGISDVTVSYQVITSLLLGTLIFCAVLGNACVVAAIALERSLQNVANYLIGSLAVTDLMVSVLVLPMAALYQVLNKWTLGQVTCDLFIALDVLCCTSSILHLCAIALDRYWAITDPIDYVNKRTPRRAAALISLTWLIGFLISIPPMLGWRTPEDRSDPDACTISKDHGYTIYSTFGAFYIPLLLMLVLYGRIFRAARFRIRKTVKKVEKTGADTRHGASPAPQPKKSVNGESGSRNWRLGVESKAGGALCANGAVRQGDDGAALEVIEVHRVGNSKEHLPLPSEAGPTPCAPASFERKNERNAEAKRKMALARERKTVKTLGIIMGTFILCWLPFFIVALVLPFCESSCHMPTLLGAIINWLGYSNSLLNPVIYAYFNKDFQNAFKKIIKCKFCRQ
# [3] = target: 5-hydroxytryptamine receptor 1D (Homo sapiens, UniProt P28221); assay: In vitro binding affinity by radioligand binding assay using cell line expressing human 5-hydroxytryptamine 1D receptor; in short: as §1
# Sequence of 5-hydroxytryptamine receptor 1D (P28221 whole entry): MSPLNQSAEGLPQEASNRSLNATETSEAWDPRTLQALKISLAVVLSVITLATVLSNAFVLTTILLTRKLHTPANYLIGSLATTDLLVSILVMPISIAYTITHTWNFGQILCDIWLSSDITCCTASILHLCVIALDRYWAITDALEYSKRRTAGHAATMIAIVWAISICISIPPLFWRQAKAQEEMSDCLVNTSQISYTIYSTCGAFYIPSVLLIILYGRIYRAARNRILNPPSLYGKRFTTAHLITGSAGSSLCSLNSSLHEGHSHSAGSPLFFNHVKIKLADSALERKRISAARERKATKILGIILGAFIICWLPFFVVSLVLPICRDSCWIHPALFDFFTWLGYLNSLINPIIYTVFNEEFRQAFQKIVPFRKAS
# [4] = target: 5-hydroxytryptamine receptor 1B (Homo sapiens, UniProt P28222); assay: In vitro binding affinity by radioligand binding assay using cell line expressing human 5-hydroxytryptamine 1B receptor
# Sequence of 5-hydroxytryptamine receptor 1B (P28222 whole entry): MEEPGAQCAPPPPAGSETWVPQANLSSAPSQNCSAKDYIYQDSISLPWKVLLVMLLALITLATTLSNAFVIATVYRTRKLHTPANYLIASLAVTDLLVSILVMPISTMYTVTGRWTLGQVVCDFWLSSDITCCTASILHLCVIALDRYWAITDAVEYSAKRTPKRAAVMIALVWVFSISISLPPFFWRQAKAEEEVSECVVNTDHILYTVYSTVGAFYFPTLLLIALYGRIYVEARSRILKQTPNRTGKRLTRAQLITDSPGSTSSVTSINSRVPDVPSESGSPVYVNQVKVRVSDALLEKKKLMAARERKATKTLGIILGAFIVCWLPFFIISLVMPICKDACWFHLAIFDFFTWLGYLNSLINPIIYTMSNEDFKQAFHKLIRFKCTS
# In short: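 Ki (nM) from radioligand binding on cell lines each expressing one human serotonin receptor subtype. Values are means of at least three determinations with SEM.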
# [5] = target: T1, 5-hydroxytryptamine receptor 1F; assay: In vitro effective concentration for stimulation of [35S]GTP-gamma-S, binding in mouse LM(tk-)cells expressing the human 5-hydroxytryptamine 1F receptor; type: functional
# [6] = target: T3, 5-hydroxytryptamine receptor 1F (Homo sapiens) (UniProt P30939); assay: Maximum stimulation of [35S]GTP-gamma-S, binding expressed relative to the maximal effect of 5-hydroxytryptamine […]; type: functional
# T3 sequence (whole entry): T1 sequence (P30939 whole entry)
# [7] = test system: Cavia porcellus; assay: In vivo efficacy in neurogenic plasma protein extravasation screen using guinea pig neurogenic PPE assay (1 ng/kg, po) at 1 hr postdose; type: functional
# In short: (§2)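 Guinea pig neurogenic dural PPE screen. Single oral dose of 1 ng/kg, then unilateral trigeminal ganglion stimulation with Evan's blue-labelled plasma protein leakage. Read-out is the fluorescence ratio of stimulated to unstimulated dura at 1 h or 24 h postdose. A ratio near 1 means full efficacy; near 1.8 means ineffective.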
# [8] = species on record: Oryctolagus cuniculus; assay: In vitro contractile response in rabbit saphenous vein; type: functional
# In short: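 Rabbit saphenous vein rings. Maximal contraction is expressed as % of the contraction induced by KCl (67 mM), with the concentration giving the maximal response recorded. Means (SEM) of three to seven determinations.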
# [9] = test system: Cavia porcellus; assay: In vivo efficacy in neurogenic plasma protein extravasation screen using guinea pig neurogenic PPE assay (1 ng/kg, po) at 24 hr postdose; type: functional; in short: as §2
SMILES,Ki [1],Ki [2],Ki [3],Ki [4],EC50 [5],Emax [6],Efficacy [7],Response [8],Efficacy [9]
CCN1CC=C(c2c[nH]c3ccc(NC(=O)c4ccc(F)cc4)nc23)CC1,25 nM,,,,,,,,
CN1CCC(c2c[nH]c3ccc(NC(=O)c4ccccc4[N+](=O)[O-])nc23)CC1,19 nM,64 nM,170 nM,,,,,,
CN1CCC(c2c[nH]c3cnc(NC(=O)c4ccc(F)cc4)nc23)CC1,67 nM,200 nM,1900 nM,6000 nM,,,,,
CN1CCC(c2c[nH]c3ccc(NC(=O)C4CCCCC4)nc23)CC1,20 nM,660 nM,,,,,,,
CN1CCC(c2c[nH]c3ccc(NC(=O)C4CC4)nc23)CC1,9.8 nM,1400 nM,1800 nM,1700 nM,34 nM,77%,1.4,2.3%,
CCN1CC=C(c2c[nH]c3ccc(NC(C)=O)nc23)CC1,21 nM,,,,,,,,
CN1CCC(c2c[nH]c3ccc(NS(C)(=O)=O)nc23)CC1,19 nM,,380 nM,610 nM,,,,,
Cc1cccc(C(=O)Nc2ccc3[nH]cc(C4CCN(C)CC4)c3n2)c1,5.8 nM,100 nM,490 nM,1200 nM,,,,,
CN1CCC(c2c[nH]c3ccc(OS(=O)(=O)c4ccc(F)cc4)nc23)CC1,7.5 nM,,30 nM,,,,,,
CN1CCC(c2c[nH]c3ccc(O)nc23)CC1,100 nM,,,,,,,,
CN1CCC(c2c[nH]c3ccc(NS(=O)(=O)c4ccc(F)cc4)nc23)CC1,27 nM,,,,,,,,
CNC(=O)Nc1ccc2[nH]cc(C3CCN(C)CC3)c2n1,2.5 nM,,8.5 nM,14 nM,,,,,
CCNC(=O)Nc1ccc2[nH]cc(C3CCN(C)CC3)c2n1,3.8 nM,,40 nM,,,,,,
CN1CCC(c2c[nH]c3ccc(NC(=O)c4ccc(Cl)cc4Cl)nc23)CC1,4.1 nM,5.1 nM,83 nM,,,,,,
CCCCCCCC(=O)Nc1ccc2[nH]cc(C3CCN(C)CC3)c2n1,20 nM,,110 nM,32 nM,,,,,
CN1CCC(c2c[nH]c3ccc(NC(=O)c4cccc([N+](=O)[O-])c4)nc23)CC1,42 nM,130 nM,330 nM,390 nM,,,,,
COc1ccc2[nH]cc(C3CCN(C)CC3)c2n1,23 nM,,23 nM,110 nM,,,,,
CN1CCC(c2c[nH]c3ccc(NC(=O)c4cccs4)nc23)CC1,7.1 nM,350 nM,650 nM,390 nM,15 nM,61%,,,
CC(=O)Nc1cc2c(C3CCN(C)CC3)c[nH]c2cn1,210 nM,2 nM,39 nM,,,,,,
CC(=O)Nc1ccc2[nH]cc(C3CCNCC3)c2n1,45 nM,,,,,,,,
CN1CCC(c2c[nH]c3ccc(NC(=O)c4ccco4)nc23)CC1,13 nM,560 nM,930 nM,1100 nM,11 nM,82%,,,
CCCCC(=O)Nc1ccc2[nH]cc(C3CCN(C)CC3)c2n1,14 nM,,,,,,,,
CN1CCC(c2c[nH]c3ccc(NC(=O)Nc4ccc(F)cc4)nc23)CC1,11 nM,,3.8 nM,3.2 nM,,,,,
CN1CCC(c2c[nH]c3ccc(NC(=O)c4ccccc4)nc23)CC1,7.3 nM,72 nM,1000 nM,820 nM,,,1.1,0%,1.6
COc1ccccc1C(=O)Nc1ccc2[nH]cc(C3CCN(C)CC3)c2n1,20 nM,20 nM,,750 nM,,,,,
CCCC(=O)Nc1ccc2[nH]cc(C3CCN(C)CC3)c2n1,6.9 nM,,,,13 nM,94%,,12.4%,
CC(=O)Nc1ncc2[nH]cc(C3CCN(C)CC3)c2n1,220 nM,780 nM,470 nM,2900 nM,,,,,

SMILES,Ki [1],Ki [2],Ki [3],Ki [4],EC50 [5],Emax [6],Efficacy [7],Response [8],Efficacy [9]
CC(C)N1CCC(c2c[nH]c3ccc(NC(=O)c4ccc(F)cc4)nc23)CC1,30 nM,,,,,,,,
CCCN1CCC(c2c[nH]c3ccc(NC(=O)c4ccc(F)cc4)nc23)CC1,18 nM,,,,,,,,
CN1CCC(c2c[nH]c3ccc(NC(=O)c4ccoc4)nc23)CC1,4.6 nM,840 nM,1100 nM,930 nM,11 nM,88%,,,
CN1CCC(c2c[nH]c3ccc(NC(=O)c4cccc(F)c4)nc23)CC1,11 nM,135 nM,690 nM,1600 nM,,,,,
CN1CCC(c2c[nH]c3ccc(NC(=O)c4ccc(F)cc4)cc23)CC1,2.1 nM,22 nM,430 nM,,,,,,
CN1CCC(c2c[nH]c3ccc(NC(=O)C4CCC4)nc23)CC1,8.7 nM,2000 nM,900 nM,380 nM,21 nM,81%,,17%,
CN1CCC(c2c[nH]c3ccc(NC(=O)C(C)(C)C)nc23)CC1,62 nM,,,,,,,,
CN1CCC(c2c[nH]c3ccc(NC(=O)c4ccccn4)nc23)CC1,6.3 nM,41 nM,820 nM,1000 nM,25 nM,63%,,,
CN1CCC(c2c[nH]c3ccc(NC(=O)c4ccc([N+](=O)[O-])cc4)nc23)CC1,7.7 nM,38 nM,340 nM,270 nM,,,,,
CN1CCC(c2c[nH]c3cnc(NC(=O)c4ccc(F)cc4)cc23)CC1,13 nM,17 nM,53 nM,80 nM,,,,,
CN1CCC(c2c[nH]c3ccc(NC(=O)c4ccccc4F)nc23)CC1,19 nM,42 nM,,,,,,,
CN1CCC(c2c[nH]c3ccc(NC(=O)c4ccncc4)nc23)CC1,8.4 nM,40 nM,420 nM,330 nM,11 nM,97%,,,
COc1cccc(C(=O)Nc2ccc3[nH]cc(C4CCN(C)CC4)c3n2)c1,16 nM,98 nM,,,,,,,
CC(=O)Nc1ccc2[nH]cc(C3CCN(C)CC3)c2c1,9.7 nM,68 nM,150 nM,390 nM,,,,,
CN1CCC(c2c[nH]c3ccc(NC(=O)c4cccc(C#N)c4)nc23)CC1,11 nM,100 nM,,590 nM,,,,,
CCCCCC(=O)Nc1ccc2[nH]cc(C3CCN(C)CC3)c2n1,13 nM,,,,,,,,
CCN1CCC(c2c[nH]c3ccc(NC(=O)c4ccc(F)cc4)nc23)CC1,170 nM,,,,,,,,
O=C(Nc1ccc2[nH]cc(C3CCN(CCc4ccccc4)CC3)c2n1)c1ccc(F)cc1,75 nM,,,,,,,,
CCCCN1CCC(c2c[nH]c3ccc(NC(=O)c4ccc(F)cc4)nc23)CC1,14 nM,,,,,,,,
O=C(Nc1ccc2[nH]cc(C3CCNCC3)c2n1)c1ccc(F)cc1,9.5 nM,,,,,,,,
CN1CCC(c2c[nH]c3ccc(NC(=O)c4ccsc4)nc23)CC1,7.4 nM,400 nM,810 nM,1000 nM,9.4 nM,84%,1,0%,1.6
Cc1ccccc1C(=O)Nc1ccc2[nH]cc(C3CCN(C)CC3)c2n1,12 nM,106 nM,440 nM,150 nM,,,,,
Cc1ccc(C(=O)Nc2ccc3[nH]cc(C4CCN(C)CC4)c3n2)cc1,12 nM,30 nM,,,,,,,
CCC(=O)Nc1ccc2[nH]cc(C3CCNCC3)c2n1,35 nM,,,,,,,,
CN1CCC(c2c[nH]c3ccc(N)nc23)CC1,100 nM,,420 nM,800 nM,,,,,
CN1CCC(c2c[nH]c3ccc(NC(=O)C4CCCC4)nc23)CC1,11 nM,2000 nM,740 nM,640 nM,,,,,
CN1CCC(c2c[nH]c3ccc(OS(C)(=O)=O)nc23)CC1,4.7 nM,,8 nM,25 nM,,,,,

# Reference: ChEMBL document CHEMBL1145835, “Novel potent 5-HT(1F) receptor agonists: structure-activity studies of a series of substituted N-[3-(1-methyl-4-piperidinyl)-1H-pyrrolo[3,2-b]pyridin-5-yl]amides” (J Med Chem, 2003)
